Laboratory results reported in ChEMBL document CHEMBL1132841, “Optimization of a somatostatin mimetic via constrained amino acid and backbone incorporation” (Bioorg Med Chem Lett, 2000).

Columns and labels:
[1] = molecular target: T1, Somatostatin receptor type 2 (Homo sapiens, UniProt P30874); assay: Inhibitory concentration required for somatostatin 2 receptor in radioligand binding assay ([125I]Tyr11-SRIF)
Outline: (§1)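 IC50 values were determined by displacement of [125I]-Tyr11-SRIF on membranes from CHO-K1 cells expressing the relevant human sst subtype. Unlabelled SRIF defined nonspecific binding. Bound ligand was separated by rapid filtration on glass-fibre filters pre-soaked in 0.5% PEI. Filters were washed three times with 50 mM Tris-HCl pH 7.4 containing 5 mg/mL BSA and gamma counted.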

[2] = molecular target: T2, Somatostatin receptor type 3 (Homo sapiens, UniProt P32745); assay: Inhibitory concentration required for somatostatin 3 receptor in radioligand binding assay ([125I]Tyr11-SRIF); outline: as §1
T2 sequence (P32745 whole entry): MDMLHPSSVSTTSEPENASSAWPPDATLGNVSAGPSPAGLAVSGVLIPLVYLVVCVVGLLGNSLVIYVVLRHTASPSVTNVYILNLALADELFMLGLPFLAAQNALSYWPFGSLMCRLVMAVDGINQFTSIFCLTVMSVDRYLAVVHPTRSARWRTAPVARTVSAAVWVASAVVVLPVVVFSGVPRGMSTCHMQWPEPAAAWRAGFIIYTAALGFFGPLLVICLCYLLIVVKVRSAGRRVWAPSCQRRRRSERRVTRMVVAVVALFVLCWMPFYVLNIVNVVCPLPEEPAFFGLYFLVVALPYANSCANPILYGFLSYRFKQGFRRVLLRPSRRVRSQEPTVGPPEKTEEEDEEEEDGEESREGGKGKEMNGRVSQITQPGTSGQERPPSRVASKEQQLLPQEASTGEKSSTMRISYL

[3] = molecular target: T3, Somatostatin receptor type 1 (Homo sapiens, UniProt P30872); assay: Inhibition of somatostatin binding to sst1 receptor at 1 uM in radioligand binding assay ([125I]Tyr11-SRIF) in membranes from CHO-K1 cells; type: cell membranes
T3 sequence (P30872 whole entry): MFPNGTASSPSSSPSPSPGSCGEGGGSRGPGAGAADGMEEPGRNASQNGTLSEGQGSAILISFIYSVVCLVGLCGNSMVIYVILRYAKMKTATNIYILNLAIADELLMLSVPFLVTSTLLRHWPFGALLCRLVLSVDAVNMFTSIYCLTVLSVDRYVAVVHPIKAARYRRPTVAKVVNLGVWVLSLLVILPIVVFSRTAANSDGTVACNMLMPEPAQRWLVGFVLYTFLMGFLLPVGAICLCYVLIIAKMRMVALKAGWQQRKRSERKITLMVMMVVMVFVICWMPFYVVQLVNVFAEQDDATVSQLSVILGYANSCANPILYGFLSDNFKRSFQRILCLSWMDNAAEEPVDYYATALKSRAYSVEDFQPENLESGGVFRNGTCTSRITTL
Outline: (§2)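 Competitive binding against [125I]-Tyr11-SRIF on membranes from CHO-K1 cells expressing human sst1–sst5, with each test compound at a single concentration. Nonspecific binding was defined with unlabelled SRIF. Incubations were stopped by rapid filtration through 0.5% PEI-soaked glass-fibre filters, then three washes in 50 mM Tris-HCl pH 7.4 with 5 mg/mL BSA. Filter radioactivity was gamma counted.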

[4] = molecular target: T1, Somatostatin receptor type 2; assay: Inhibition of somatostatin binding to sst2 receptor at 1 uM in radioligand binding assay ([125I]Tyr11-SRIF) in membranes from CHO-K1 cells; type: cell membranes; outline: as §2
[5] = molecular target: T4, Somatostatin receptor type 5 (Homo sapiens, UniProt P35346); assay: Inhibition of somatostatin binding to sst5 receptor at 1 uM in radioligand binding assay ([125I]Tyr11-SRIF) in membranes from CHO-K1 cells; type: cell membranes; outline: as §2
T4 sequence (P35346 whole entry): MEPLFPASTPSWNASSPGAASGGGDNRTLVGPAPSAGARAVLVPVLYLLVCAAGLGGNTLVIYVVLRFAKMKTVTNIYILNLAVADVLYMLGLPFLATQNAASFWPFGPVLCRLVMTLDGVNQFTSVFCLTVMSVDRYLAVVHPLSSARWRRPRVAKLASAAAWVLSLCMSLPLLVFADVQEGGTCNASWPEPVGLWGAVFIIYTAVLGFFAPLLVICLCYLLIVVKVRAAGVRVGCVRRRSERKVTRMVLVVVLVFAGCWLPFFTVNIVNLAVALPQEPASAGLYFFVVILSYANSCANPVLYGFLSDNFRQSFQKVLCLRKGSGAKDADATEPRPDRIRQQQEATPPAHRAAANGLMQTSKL

[6] = molecular target: T4, Somatostatin receptor type 5; assay: Inhibitory concentration required for somatostatin 5 receptor in radioligand binding assay ([125I]-Tyr11-SRIF); outline: as §1
[7] = molecular target: T5, Somatostatin receptor type 4 (Homo sapiens, UniProt P31391); assay: Inhibitory concentration required for somatostatin 4 receptor in radioligand binding assay ([125I]Tyr11-SRIF); outline: as §1
T5 sequence (P31391 whole entry): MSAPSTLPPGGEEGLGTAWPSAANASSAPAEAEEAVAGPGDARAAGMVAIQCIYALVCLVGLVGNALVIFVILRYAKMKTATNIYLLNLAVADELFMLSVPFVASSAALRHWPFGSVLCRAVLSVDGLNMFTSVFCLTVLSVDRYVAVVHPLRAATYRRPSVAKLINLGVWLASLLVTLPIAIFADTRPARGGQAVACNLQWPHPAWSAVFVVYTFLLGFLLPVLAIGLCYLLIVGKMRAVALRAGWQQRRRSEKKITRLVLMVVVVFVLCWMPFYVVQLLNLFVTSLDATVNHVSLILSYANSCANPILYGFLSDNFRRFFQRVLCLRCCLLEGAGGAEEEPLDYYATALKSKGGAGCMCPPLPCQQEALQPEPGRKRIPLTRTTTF

[8] = molecular target: T3, Somatostatin receptor type 1; assay: Inhibitory concentration required for somatostatin 1 receptor in radioligand binding assay ([125I]Tyr11-SRIF); outline: as §1
[9] = molecular target: T2, Somatostatin receptor type 3; assay: Inhibition of somatostatin binding to sst3 receptor at 1 uM in radioligand binding assay ([125I]Tyr11-SRIF) in membranes from CHO-K1 cells; type: cell membranes; outline: as §2
[10] = molecular target: T5, Somatostatin receptor type 4; assay: Inhibition of somatostatin binding to sst4 receptor at 1 uM in radioligand binding assay ([125I]Tyr11-SRIF) in membranes from CHO-K1 cells; type: cell membranes; outline: as §2

T1 sequence (P30874 whole entry): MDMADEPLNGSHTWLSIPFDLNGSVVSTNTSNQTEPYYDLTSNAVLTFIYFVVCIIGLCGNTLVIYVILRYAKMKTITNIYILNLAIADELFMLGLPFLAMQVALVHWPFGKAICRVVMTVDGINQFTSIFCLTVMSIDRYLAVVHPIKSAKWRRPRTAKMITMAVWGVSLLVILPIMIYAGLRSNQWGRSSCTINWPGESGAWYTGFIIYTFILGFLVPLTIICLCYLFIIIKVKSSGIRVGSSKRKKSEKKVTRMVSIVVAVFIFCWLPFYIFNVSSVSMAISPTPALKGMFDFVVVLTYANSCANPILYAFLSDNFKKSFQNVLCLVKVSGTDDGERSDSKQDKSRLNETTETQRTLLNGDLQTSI

Row | SMILES | IC50 [1] | IC50 [2] | inhibition [3] | inhibition [4] | inhibition [5] | IC50 [6] | IC50 [7] | IC50 [8] | inhibition [9] | inhibition [10]
1 | NCCCC[C@H]1NC(=O)[C@@H](Cc2c[nH]c3ccccc23)SCCN(Cc2cccc3ccccc23)C1=O | 1590 nM | 3090 nM | 64% | 33% | 99% | 87 nM | 1050 nM | 501 nM | 42% | 43%
2 | NCCCC[C@H]1NC(=O)[C@@H](Cc2c[nH]c3ccccc23)Sc2ccccc2CN(Cc2cccc3ccccc23)C1=O |  |  | 36% | 7% | 64% |  |  |  | 13% | 41%

Second part, the compound after the results:

Row | IC50 [1] | IC50 [2] | inhibition [3] | inhibition [4] | inhibition [5] | IC50 [6] | IC50 [7] | IC50 [8] | inhibition [9] | inhibition [10] | SMILES
3 | 275 nM | 1260 nM | 64% | 74% | 89% | 41 nM | 41 nM | 407 nM | 44% | 99% | NCCCC1CCCN2C(=O)[C@@H](Cc3c[nH]c4ccccc34)SCCN(Cc3cccc4ccccc34)C(=O)C12 (stereo not given in full)
4 |  |  | 13% | 7% | 56% |  |  |  | 19% | 12% | NCC[C@@H]1C[C@@H]2C(=O)N(Cc3cccc4ccccc34)CCS[C@H](Cc3c[nH]c4ccccc34)C(=O)N2C1
5 |  |  | 28% | 20% | 50% |  |  |  | 16% | 17% | NCC[C@H]1C[C@@H]2C(=O)N(Cc3cccc4ccccc34)CCS[C@H](Cc3c[nH]c4ccccc34)C(=O)N2C1
